According to ChEMBL document CHEMBL5370658, “Development of First-in-Class Dual Sirt2/HDAC6 Inhibitors as Molecular Tools for Dual Inhibition of Tubulin Deacetylation” (J Med Chem, 2023):
Active and inactive are the calls of the source. The calls are words filed in the database; no cut-off is given here.

Legend:
[1] = biological target: Histone deacetylase 1/2/3 (Homo sapiens) (UniProt Q13547+O15379+Q92769); test: Inhibition of HDAC1/2/3 in human MCF7 cells assessed as increase in histone H3 acetylation at 10 to 20 uM incubated for 24 hrs by Western blot analysis; format: cell-based; conditions: dose 10-20 µM
[2] = system: PC-3M-luc; test: Cytotoxicity against human PC-3M-luc cells assessed as reduction in cell viability incubated for 72 hrs by MTS assay; format: functional, cell-based
How it was run: (§1)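 Cell viability EC50 from at least two independent experiments, each run in triplicate. Results are compared by t-test.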

[3] = system: W1 Ovarian cancer cell; test: Cytotoxicity against human W1 Ovarian cancer cells assessed as reduction in cell viability incubated for 72 hrs by MTT assay; format: functional, cell-based; how it was run: as §1
[4] = system: PC-3M-luc; conditions: Homo sapiens, dose 20.0 µM, time 5.0 hrs
[5] = biological target: Histone deacetylase 9 (Homo sapiens) (UniProt Q9UKV0); test: Inhibition of HDAC9 (unknown origin) using Abz-SRGGK(STFA)FRR-NH2 as substrate at 6 to 20000 nM preincubated for 5 mins followed by substrate addition and measured every 30 secs for 30 mins by continuous fluorescence based assay; conditions: dose 6-20000 nM, time 35.0 min
How it was run: (§2)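 Continuous fluorescence assay in 20 mM HEPES pH 7.4, 140 mM NaCl, 10 mM KCl, 1 mM TCEP, 0.2 mg/mL BSA, 3% DMSO final. Enzyme (HDAC4 5 nM, HDAC5 10 nM, HDAC7 5 nM, HDAC9 20 nM) preincubated with inhibitor at room temperature. HDAC10 (5 nM) instead in 20 mM HEPES pH 7.4, 0.5 mg/mL BSA. Initial slope used as activity.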

[6] = biological target: NAD-dependent protein deacylase sirtuin-6 (Homo sapiens) (UniProt Q8N6T7); test: Inhibition of Sirt6 (unknown origin) using Ac-EALPKK(Myr)Y(NO2)GG-NH2 as substrate at 20 to 500 uM preincubated for 5 mins followed by enzyme addition and measured after 1 hr by RP-HPLC analysis; conditions: dose 20-500 µM, time 65.0 min
How it was run: (§3)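 Discontinuous HPLC assay, 120 µL in 20 mM Tris pH 7.8, 150 mM NaCl, 5 mM MgCl2, 0.2 mg/mL BSA, 5% DMSO. Inhibitor preincubated at 37 °C with NAD+ (1 mM) and substrate (Sirt5 5 µM; Sirt6 20 µM). Started with enzyme (Sirt5 100 nM; Sirt6 500 nM). Quenched with TFA/ACN. Sirt5 read by A220, Sirt6 by A360 (nitrotyrosine). Performed once in duplicates; IC50 by nonlinear regression.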

[7] = biological target: T1, Protein deacetylase HDAC6 (Homo sapiens) (UniProt Q9UBN7); test: Binding affinity to HDAC6 in human MCF7 cells assessed as target engagement by measuring rescue of PROTAC induced protein degradation at 20 uM preincubated with compound for 30 mins followed by PROTAC 4-((5-(8-(2-((2-(2,6-dioxopiperidin-3-yl)-1,3-dioxoisoindolin-4 yl)oxy)acetamido)octanamido)-2-meth …; format: cell-based; conditions: time 6.5 hrs
T1 sequence (whole entry): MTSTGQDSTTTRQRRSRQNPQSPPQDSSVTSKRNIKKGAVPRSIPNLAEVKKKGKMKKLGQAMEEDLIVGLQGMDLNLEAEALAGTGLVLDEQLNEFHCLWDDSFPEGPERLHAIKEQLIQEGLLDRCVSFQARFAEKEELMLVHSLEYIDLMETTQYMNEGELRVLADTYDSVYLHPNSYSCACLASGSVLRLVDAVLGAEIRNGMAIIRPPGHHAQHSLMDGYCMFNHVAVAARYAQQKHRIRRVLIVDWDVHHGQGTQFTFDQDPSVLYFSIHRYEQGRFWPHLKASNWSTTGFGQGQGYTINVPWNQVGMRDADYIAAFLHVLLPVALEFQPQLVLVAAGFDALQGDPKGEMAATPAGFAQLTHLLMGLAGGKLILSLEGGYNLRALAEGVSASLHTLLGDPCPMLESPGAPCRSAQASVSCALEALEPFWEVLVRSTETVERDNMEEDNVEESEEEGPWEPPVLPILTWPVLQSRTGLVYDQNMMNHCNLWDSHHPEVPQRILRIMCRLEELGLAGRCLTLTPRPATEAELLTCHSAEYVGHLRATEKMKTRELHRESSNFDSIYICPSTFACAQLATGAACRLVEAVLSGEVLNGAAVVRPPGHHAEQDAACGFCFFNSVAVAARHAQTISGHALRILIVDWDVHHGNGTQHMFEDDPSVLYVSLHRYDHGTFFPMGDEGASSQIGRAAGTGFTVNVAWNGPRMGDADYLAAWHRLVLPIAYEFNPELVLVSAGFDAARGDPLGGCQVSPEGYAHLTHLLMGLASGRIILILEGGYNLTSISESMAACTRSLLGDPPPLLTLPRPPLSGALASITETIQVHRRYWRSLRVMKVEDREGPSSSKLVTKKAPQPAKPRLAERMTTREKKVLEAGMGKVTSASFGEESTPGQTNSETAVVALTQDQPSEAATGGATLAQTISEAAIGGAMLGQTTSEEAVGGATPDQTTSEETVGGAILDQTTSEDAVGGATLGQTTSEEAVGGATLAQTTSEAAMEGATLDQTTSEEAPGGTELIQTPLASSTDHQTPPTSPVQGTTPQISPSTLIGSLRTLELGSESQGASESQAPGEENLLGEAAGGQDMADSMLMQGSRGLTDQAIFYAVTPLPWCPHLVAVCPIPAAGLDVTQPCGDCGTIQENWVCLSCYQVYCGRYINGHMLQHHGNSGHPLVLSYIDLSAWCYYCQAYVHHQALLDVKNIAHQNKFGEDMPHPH

[8] = biological target: Histone deacetylase 5 (Homo sapiens) (UniProt Q9UQL6); test: Inhibition of HDAC5 (unknown origin) using Abz-SRGGK(STFA)FRR-NH2 as substrate at 6 to 20000 nM preincubated for 5 mins followed by substrate addition and measured every 30 secs for 30 mins by continuous fluorescence based assay; conditions: dose 6-20000 nM, time 35.0 min; how it was run: as §2
[9] = system: MCF7; test: Cytotoxicity against human MCF7 cells assessed as reduction in cell viability incubated for 72 hrs by MTT assay; format: functional, cell-based; how it was run: as §1
[10] = biological target: NAD-dependent protein deacylase sirtuin-5, mitochondrial (Homo sapiens) (UniProt Q9NXA8); test: Inhibition of Sirt5 (unknown origin) using Bz-GVLK(Succ)EYGV-NH2 as substrate at 20 to 500 uM preincubated for 5 mins followed by enzyme addition and measured after 5 mins by RP-HPLC analysis; conditions: dose 20-500 µM, time 10.0 min; how it was run: as §3
Sequence of NAD-dependent protein deacylase sirtuin-5, mitochondrial (Homo sapiens) (Q9NXA8 37-310 limits assumed): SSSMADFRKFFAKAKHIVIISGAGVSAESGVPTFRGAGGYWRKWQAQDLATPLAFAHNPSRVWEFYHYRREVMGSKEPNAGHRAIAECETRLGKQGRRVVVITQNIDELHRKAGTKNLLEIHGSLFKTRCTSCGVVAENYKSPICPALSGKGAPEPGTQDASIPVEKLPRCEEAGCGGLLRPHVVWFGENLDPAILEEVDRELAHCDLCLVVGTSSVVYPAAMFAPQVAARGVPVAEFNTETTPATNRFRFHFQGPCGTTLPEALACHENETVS

Sequence of Histone deacetylase 9 (Homo sapiens) (Q9UKV0 whole entry): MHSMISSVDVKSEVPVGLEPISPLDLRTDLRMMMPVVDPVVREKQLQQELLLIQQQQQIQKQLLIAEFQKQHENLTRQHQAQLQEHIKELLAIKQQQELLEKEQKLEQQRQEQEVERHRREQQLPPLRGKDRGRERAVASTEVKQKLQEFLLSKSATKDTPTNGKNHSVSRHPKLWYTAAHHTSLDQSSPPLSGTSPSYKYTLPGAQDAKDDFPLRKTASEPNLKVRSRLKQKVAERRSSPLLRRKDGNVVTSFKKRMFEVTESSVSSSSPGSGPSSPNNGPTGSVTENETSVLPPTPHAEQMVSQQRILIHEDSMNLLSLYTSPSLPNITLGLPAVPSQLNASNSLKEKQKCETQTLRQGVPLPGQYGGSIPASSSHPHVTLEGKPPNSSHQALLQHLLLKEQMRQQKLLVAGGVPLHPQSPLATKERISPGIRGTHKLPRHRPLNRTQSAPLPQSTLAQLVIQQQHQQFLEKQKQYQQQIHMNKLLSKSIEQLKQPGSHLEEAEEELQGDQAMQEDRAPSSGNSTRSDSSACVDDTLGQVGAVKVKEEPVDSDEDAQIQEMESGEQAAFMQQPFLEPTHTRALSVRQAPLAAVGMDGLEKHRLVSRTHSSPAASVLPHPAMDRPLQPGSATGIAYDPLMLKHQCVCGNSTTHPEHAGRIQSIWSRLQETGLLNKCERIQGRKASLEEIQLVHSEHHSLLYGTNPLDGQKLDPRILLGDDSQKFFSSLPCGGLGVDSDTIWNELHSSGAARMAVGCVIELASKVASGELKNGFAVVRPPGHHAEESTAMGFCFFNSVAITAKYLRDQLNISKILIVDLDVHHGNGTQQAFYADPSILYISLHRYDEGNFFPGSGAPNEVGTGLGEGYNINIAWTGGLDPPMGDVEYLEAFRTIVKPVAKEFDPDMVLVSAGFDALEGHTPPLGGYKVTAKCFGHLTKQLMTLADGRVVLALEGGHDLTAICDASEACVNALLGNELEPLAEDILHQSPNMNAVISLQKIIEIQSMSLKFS
Sequence of Histone deacetylase 5 (Homo sapiens) (Q9UQL6 whole entry): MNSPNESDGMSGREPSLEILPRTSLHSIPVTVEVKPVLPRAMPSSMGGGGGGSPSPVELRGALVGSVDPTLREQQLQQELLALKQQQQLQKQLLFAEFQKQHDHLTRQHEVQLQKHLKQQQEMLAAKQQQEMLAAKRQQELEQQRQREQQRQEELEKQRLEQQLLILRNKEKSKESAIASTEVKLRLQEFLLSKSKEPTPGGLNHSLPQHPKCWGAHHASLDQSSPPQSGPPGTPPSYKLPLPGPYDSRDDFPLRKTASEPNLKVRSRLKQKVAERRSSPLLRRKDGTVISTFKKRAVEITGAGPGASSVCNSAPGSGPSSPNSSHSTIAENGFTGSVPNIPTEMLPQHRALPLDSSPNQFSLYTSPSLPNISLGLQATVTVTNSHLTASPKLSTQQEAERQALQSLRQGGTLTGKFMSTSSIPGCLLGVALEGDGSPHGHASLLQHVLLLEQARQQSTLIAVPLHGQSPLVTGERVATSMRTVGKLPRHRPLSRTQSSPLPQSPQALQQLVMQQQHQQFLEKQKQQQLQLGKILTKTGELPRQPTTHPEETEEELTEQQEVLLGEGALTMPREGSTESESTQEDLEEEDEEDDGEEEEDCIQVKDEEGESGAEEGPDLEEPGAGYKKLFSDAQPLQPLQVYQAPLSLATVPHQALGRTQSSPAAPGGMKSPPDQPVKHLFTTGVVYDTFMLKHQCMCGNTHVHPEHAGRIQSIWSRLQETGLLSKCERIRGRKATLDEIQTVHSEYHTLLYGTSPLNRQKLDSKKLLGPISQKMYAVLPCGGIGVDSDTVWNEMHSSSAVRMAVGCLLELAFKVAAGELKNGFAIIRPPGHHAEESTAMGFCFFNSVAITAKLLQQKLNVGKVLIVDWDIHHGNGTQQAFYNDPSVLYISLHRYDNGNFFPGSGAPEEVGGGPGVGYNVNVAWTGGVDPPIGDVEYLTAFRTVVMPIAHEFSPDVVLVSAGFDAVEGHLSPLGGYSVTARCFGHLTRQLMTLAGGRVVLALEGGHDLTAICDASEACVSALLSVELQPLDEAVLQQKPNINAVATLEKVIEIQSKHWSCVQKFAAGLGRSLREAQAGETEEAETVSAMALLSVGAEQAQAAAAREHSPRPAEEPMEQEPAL
Sequence of NAD-dependent protein deacylase sirtuin-6 (Homo sapiens) (Q8N6T7 whole entry): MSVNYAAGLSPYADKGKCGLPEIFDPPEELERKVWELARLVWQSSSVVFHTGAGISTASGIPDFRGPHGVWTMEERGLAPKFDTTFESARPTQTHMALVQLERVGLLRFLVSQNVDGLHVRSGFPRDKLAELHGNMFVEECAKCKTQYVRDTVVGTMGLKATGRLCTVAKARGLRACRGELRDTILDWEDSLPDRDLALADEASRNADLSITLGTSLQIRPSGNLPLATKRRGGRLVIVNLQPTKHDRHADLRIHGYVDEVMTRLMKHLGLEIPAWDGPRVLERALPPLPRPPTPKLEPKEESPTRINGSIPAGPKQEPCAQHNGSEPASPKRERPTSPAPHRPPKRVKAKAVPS

With `CCCCN(Cc1ccc(C(=O)NO)cc1)C(=O)CCCCn1cc(COc2cccc(Cc3cnc(NC(=O)CSc4nc(C)cc(C)n4)s3)c2)nn1` the inhibition [1] was “inactive”, the Activity [2] was “Active” and the Activity [3] was “Active”. For the same molecule, the inhibition [4] was “Active”, the inhibition [5] was “inactive” and the inhibition [6] was “inactive”. The Activity [7] was “Active”, the inhibition [8] was “inactive” and the Activity [9] was “Active”. For the same molecule, the inhibition [10] was “inactive”.
